Shown are actives, neighbours in structure and some others; about 1.5% of the full set was active somewhere.
Wnt act – Wnt/beta-catenin pathway activators, primary screen, cell-based, plate reader, single point. activation, % at 9.35 µM. AID 743398, 2014. Wnt/beta-catenin reporter cell assay, activator. hit rate 1.2% among 300,000; in the data active = activation above about 30%, passing the limit was not always enough; inconclusive = no clear call, values can overlap the other calls;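 also: 0% = neutral control wells and 100% = positive control wells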
PGC1a acetyl inh – inhibitors of PGC1a acetylation signal, primary screen, cell-based, U2OS, AlphaScreen, inhibitor mode. hit rate 0.17% among 350,000. inhibition, % at 15.6 µM. AlphaScreen anti-acetyl-lysine; with virally co-expressed GCN5 acetyltransferase;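 active = every replicate shows inhibition of at least 40%; inconclusive = mean inhibition at least 40% but some replicate below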;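 also: 0% = neutral control wells and 100% = positive control wells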
Cneo AK release – Cryptococcus neoformans cell lysis inducers, primary screen, AK release luminescence, single concentration | lysis activity, % at 15 µM | C. neoformans lysis, adenylate kinase release luminescence, 4 h; normalised: neutral wells 0, clomiphene wells 100 | hit rate 0.2% among 360,000;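 active = mean lysis activity across replicates of at least 80%, whatever share of replicates individually reach that level; inactive = mean lysis activity below 80%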
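Test system: log-phase Cryptococcus neoformans yeast cells; Quantity: yeast cell density of 5 × 10^6 cells/mL; Buffer or medium: YPD; Doses: single compound concentration per well; Timing: 4 h at 37 °C static, read 1 h later; Measured by: AK luminescence; Read-out basis: lysis from increased AK signal; Control set: Clomiphene as positive control.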
MITF TRPM1 HTS – activators of MITF-driven TRPM1 promoter reporter, primary screen, cell-based, SK-MEL-5, luciferase, single point. hit rate 0.75% among 300,000. SK-MEL-5 TRPM1-promoter luciferase, 24 h; % of positive control, neutral wells = 0. activation, % at 12.5 µM. AID 588334, 2011;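 active = mean activation of at least 80% with every replicate also reaching 80%; inconclusive = mean reaches 80% but some replicate falls short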;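 also: 0% = neutral control wells and 100% = parthenolide positive control wells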
The depositor's hits bear a star; u = inconclusive; x = no result given.

SMILES	Wnt act	PGC1a acetyl inh	Cneo AK release	MITF TRPM1 HTS
CC(C)c1ccc(S(=O)(=O)/N=C2/C=C(Sc3ncn[nH]3)C(=O)c3ccccc32)cc1	x	x	x	-55.9
O=C(N[C@H]1CC[C@@H](CCNC(=O)C2CC2)O[C@@H]1CO)c1ccncc1	x	-4.5	-1.6	x
Cc1cccc(C(=O)OCC(=O)c2ccc3c(c2)OCO3)c1O	57.3*	x	-27.8	118.9*
Cc1cc(N/C=C/C(=O)c2ccc(Br)cc2)no1	33.1*	-0.6	1.7	104.7*
COc1ccc(NC(=O)Nc2ccc3c(c2)CC(=O)N([C@@H](C)CO)C[C@@H](C)[C@H](CN(C)Cc2ccc(Cl)c(Cl)c2)O3)cc1	x	-10.9	0.1	x
COc1ccc2c3c(n(C)c2c1)[C@@H](CO)N(S(C)(=O)=O)CC31CCN(C(=O)Nc2cccc(F)c2)CC1	x	15.0	x	x
c1ccc2c(c1)ncn2CCCOc1ccc2c(c1)CCC2	37.7*	3.4	7.1	x
COc1cccc(-c2cc(C(=O)NCc3cccs3)no2)c1	2.9	x	x	134.2*
Cc1ccc2nc(NC(=O)c3ccc(Cl)s3)sc2c1	u	4.9	-0.5	53.0
Cc1cccc(NC(=O)CCC(=O)N/N=C/c2ccco2)c1	3.1	x	x	-7.1
C[C@H](CO)N1C[C@H](C)[C@@H](CN(C)S(C)(=O)=O)Oc2ccc(NC(=O)Cn3cnnn3)cc2CC1=O	x	-1.4	-2.0	x
CSc1nsc(SC)c1NC(=O)N1CCCCC1	x	-7.5	x	1.4
CCOC(=O)C(C)On1c(-c2ccc(Cl)cc2)nc2ccc([N+](=O)[O-])cc21 (configuration not stated)	x	-2.7	x	58.4
O=C(OCc1nc2ccccc2s1)C1CCN(S(=O)(=O)c2cccs2)CC1	43.9*	5.8	0.8	24.3
O=C(CCc1nc2ccccc2s1)N1CCN(S(=O)(=O)c2cccs2)CC1	0.6	-1.8	0.5	x
O=C(c1cc(COc2ccc(F)cc2Cl)on1)N1CC2C[C@@H]3CC1C[C@H](C2)C3	15.0	x	4.0	37.6
COc1ccc2c3c(n(C)c2c1)[C@H](CO)N(Cc1ccccc1Cl)CC31CCN(C(=O)CN(C)C)CC1	x	-17.1	x	x
O=C(Nc1ccccc1)c1ccc(-c2ccccc2Cl)o1	28.8	-16.3	-1.9	89.3*
c1ccc(-c2cc(N3CCCCC3)ncn2)cc1	-1.0	0.6	-1.1	85.7*
COc1ccccc1CNC(=O)C[C@@H]1C[C@@H]2c3cc(NC(=O)c4ccc5c(c4)OCO5)ccc3O[C@@H]2[C@@H](CO)O1	x	-6.9	-4.9	x
Cc1ccc(C=NNc2ccc([N+](=O)[O-])cn2)cc1	6.4	x	x	122.2*
C[C@@H]1CN([C@@H](C)CO)C(=O)Cc2cc(NC(=O)Nc3cccc4ccccc34)ccc2O[C@@H]1CN(C)S(=O)(=O)c1cccs1	x	0.4	94.6*	x
O=[N+]([O-])c1ccc2nc(-c3ccc(Cl)cc3)n(OCc3ccccc3)c2c1	65.1*	-10.4	-1.3	x
O=C(Nc1ccc(F)cc1)c1ccccc1	-5.7	u	-0.9	104.1*
CCc1nonc1NC(=O)c1oc2cc(C)c(C)cc2c1C	25.5	-13.6	0.2	86.3*
SMILES	Wnt act	PGC1a acetyl inh	Cneo AK release	MITF TRPM1 HTS
COc1cccc(OC)c1NC(=O)C1CCCN1C(=O)NCc1ccccc1 (configuration not stated)	5.4	96.9*	0.6	x
Cc1ccccc1-c1noc(-c2ccc(Cl)cc2)n1	u	10.5	2.1	37.2
CC1CCCCC1NC(=O)c1ccc2c(c1)OCCO2 (configuration not stated)	29.2	11.5	4.1	44.7
O=C1c2ccccc2NC(c2ccc(-c3cccs3)o2)N1O (configuration not stated)	59.1*	x	-1.6	82.5*
Cc1cc2nn(-c3ccc(Cl)cc3)nc2cc1N	33.2*	x	x	23.0
CCOC(=O)c1cc(OCC)c2c(ccc3ccccc32)n1	110.7*	x	-0.8	x
O=C(CCC1CCCN(C(=O)c2cc(C3CC3)[nH]n2)C1)N1CCN(c2ccccn2)CC1 (configuration not stated)	1.0	97.8*	x	0.2
CC(C)C#Cc1cnc2c(c1)C(=O)N([C@@H](C)CO)C[C@@H](C)[C@@H](CN(C)C(=O)c1ccc3c(c1)OCO3)O2	x	7.2	x	x
CN1c2ccc(C3=CCCCC3)cc2[C@@H]2[C@@H](CCN2C(=O)Nc2ccccc2F)[C@@H]1CO	x	-23.7	1.1	x
CCCn1nnc(NC(=O)c2ccc3ccccc3c2)n1	9.4	x	x	121.6*
O=C(Nc1ccc(F)cc1)c1cccc(C(=O)Nc2ccc(F)cc2)c1	-1.0	-5.9	0.0	0.5
CC1CCc2nc(/C(C#N)=C/c3cccnc3)sc2C1 (configuration not stated)	x	x	x	85.1*
C[C@@H]1CN([C@@H](C)CO)C(=O)c2cc(NC(=O)c3ccncc3)ccc2O[C@H]1CN(C)Cc1ccc(Cl)c(Cl)c1	x	3.4	-1.0	x
NNC(=O)c1ccc(COc2ccc3c(c2)CCC3)cc1	11.0	x	x	16.9
CC(=O)c1ccc(NC(=O)c2ccn(C(=O)OCC(C)C)n2)cc1	53.4*	x	x	17.6
O=C1CCCC(O)=C1N=Nc1ccc(C(=O)O)cc1	-4.2	-0.4	-3.0	-3.5
CCCc1ccc(C(O)c2ncc(-c3cccc(F)c3)[nH]2)cc1 (configuration not stated)	8.7	42.6*	12.8	x
CCCNC(=O)N1C[C@H](O)COC[C@H]2O[C@H](CC(=O)N[C@H]3CCN(Cc4ccccc4)C3)CC[C@@H]21	x	-2.0	-0.9	x
O=C(Nc1ccc(Br)cc1)c1ccccc1Br	8.0	x	-6.6	101.1*
O=C(O)/C=C/c1cnc[nH]1	-1.1	106.0*	-0.6	5.2
Nc1nc(COc2ccc3ccccc3c2)cs1	x	4.7	-0.6	104.2*
O=C1c2ccccc2NC(c2ccco2)N1O (configuration not stated)	x	-9.2	0.5	6.1
C#CCN1C(=O)S/C(=C/C=C/c2ccc(N(C)C)cc2)C1=O	44.8*	x	x	32.4
Cc1noc(C)c1S(=O)(=O)Nc1ccc2c(c1)CC(=O)N([C@H](C)CO)C[C@H](C)[C@@H](CN(C)S(=O)(=O)c1cn(C)cn1)O2	x	5.1	110.4*	x
C[C@H](CO)N1C[C@H](C)[C@@H](CN(C)S(=O)(=O)c2cccs2)OCCCC[C@H](C)Oc2ccc(NC(=O)CCC(F)(F)F)cc2C1=O	x	6.1	0.2	x
SMILES	Wnt act	PGC1a acetyl inh	Cneo AK release	MITF TRPM1 HTS
CCc1ccc(NC(=O)c2n[nH]c(=O)c3ccccc23)cc1	28.7	2.5	-3.1	107.1*
CCCC(=O)Nc1ccc2c(c1)C(=O)N(C)C[C@H](OC)[C@H](C)CN(C(=O)c1cccnc1)[C@@H](C)CO2	x	-2.6	-2.2	x
CCn1c(/C=C\c2ccccc2C)nc2ccccc2c1=O	3.6	-2.9	-3.0	15.1
COc1ccc2c3c(n(C)c2c1)[C@@H](CO)N(C(=O)Cc1ccccn1)CC31CN(Cc2ccccn2)C1	x	4.2	x	x
O=C(C[C@H]1CC[C@@H]2[C@H](COC[C@H](O)CN2Cc2ccc(F)cc2)O1)NCc1ccncn1	x	7.2	0.0	x
O=C(N[C@H]1C=C[C@H](CC(=O)N2CCCCC2)O[C@H]1CO)c1ccccn1	x	6.1	-4.2	x
O=C(N/N=C/c1ccc2c(c1)OCO2)c1ccc(Br)o1	42.6*	x	x	87.2*
CC(C)NC(=O)Nc1ccc2c(c1)C(=O)N([C@H](C)CO)C[C@H](C)[C@H](CN(C)C(=O)Nc1ccccc1)OCCCC[C@H](C)O2	x	3.3	2.8	x
C[C@@H]1CCCCO[C@@H](CN(C)Cc2ccc(C(F)(F)F)cc2)[C@H](C)CN([C@@H](C)CO)C(=O)c2cc(NC(=O)CCCN(C)C)ccc2O1	x	x	-4.7	x
C=CCNc1nc(-c2ccc3c(c2)OCCO3)cs1	41.7*	-6.6	-21.6	28.9

Bioassay records: PubChem BioAssay, Broad Institute
